Reference: the RNAGym collection of RNA variant scans (doi:10.1126/science.aae0568)
Variants at the floor of the assay were thinned out.

B1: tRNA (parent)
chain: GUUCCGUUGGCGUAAUGGUAACGCGUCUCCCUCCUAAGGAGAAGACUGCGGGUUCGAGUCCCGUACGGAACG

Variants of: B1
Test: yeast fitness relative to wild type (ratio to wild type); higher = fitter; tRNA-Arg(CCU), competitive growth, 37 C, YPD
In short: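 Variants of the tRNA-Arg(CCU) gene were chemically synthesised with a 3% per-site mutation rate across 69 sites and placed at the native genomic locus in Saccharomyces cerevisiae. Six parallel replicates of the pooled strains were competed in YPD at 37°C for 24 hours, and gene amplicons from the start and end populations were read by 100-nucleotide paired-end sequencing. Darwinian fitness relative to wild type was derived from changes in genotype frequencies. Genotypes required ≥ 100 starting reads, and estimates < 0.5 were set to 0.5.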

Row | Variant | yeast fitness
1 | A15G C30A G48C | ≤ 0.5
2 | A14U G17C C30G G41C A42C U47C G50A C62A | ≤ 0.5
3 | A15C G25C C29U U35C A43U A69U | ≤ 0.5
4 | A15U A40G G52C C62G | ≤ 0.5
5 | A15G C33U G50A | ≤ 0.5
6 | A14U U35A G52A C61G C66A | ≤ 0.5
7 | A15C A20C G39C A69C | ≤ 0.5
8 | A14U G23U C61G | ≤ 0.5
9 | A15G C22G | 0.893
10 | A14U C49U | 0.629
11 | A14U U47A A69G | 0.66
12 | A15C G44A U53C U64C | ≤ 0.5
13 | A15C U53G | 0.621
14 | A14U C29A C49A A69U | ≤ 0.5
15 | A14U U16A U26G C29G G67C | ≤ 0.5
16 | A15G G58A G68C | 0.596
17 | A15G G63A | 0.926
18 | A15C C33U A36U C66U | ≤ 0.5
19 | A15G G23C G44A | ≤ 0.5
20 | A14U G25A U35A G39U A65G | ≤ 0.5
21 | A15U A40G C46U | 0.697
22 | A15C G23C C60U | ≤ 0.5
23 | A14U U26A | 0.694
24 | A14U U16A C27G A40U A57U C66A | ≤ 0.5

Row | Variant | yeast fitness
25 | A15C G18A C24G C55A | ≤ 0.5
26 | A15G C34U A40U A69C | ≤ 0.5
27 | A14U U16A G25A A37G | ≤ 0.5
28 | A15U C22G U32A C66A | ≤ 0.5
29 | A15U C22G C31U G50A | ≤ 0.5
30 | A15U C24A G25A U47C G52C C61G | ≤ 0.5
31 | A15G U16G G39A A45C C61A | ≤ 0.5
32 | A15U C24U G44A | 0.503
33 | A15G U28C U35A G38A C46G C62U G67U | ≤ 0.5
34 | A15G A36G A37G | 0.624
35 | A15U A57U A65C | 0.586
36 | A15G A57U A65U | ≤ 0.5
37 | A15C G52A A57U C60U A65G G68A | ≤ 0.5
38 | A15G C30G G39C | ≤ 0.5
39 | A15G U35C | 0.892
40 | A15C U19A U64A A65G G67U | ≤ 0.5
41 | A14U C34G C49G C66U | ≤ 0.5
42 | A14U G17C A70G | ≤ 0.5
43 | A15U C24U G25C A37U A40C U53C G58C | ≤ 0.5
44 | A15C U35C U47C | ≤ 0.5
45 | A15C C22A G25C U28A A36U A57C A65C G68C | 0.568
46 | A15C C55A | 0.562
47 | A15C C31G | 0.632
48 | A15C G25A A65C | 0.711

Row | Variant | yeast fitness
49 | A15U A20G A37C | ≤ 0.5
50 | A14U C29U A37U C49A G67A | ≤ 0.5
51 | A15U C24G C66U | 0.608
52 | A15C G23A A42C G48A G50C | ≤ 0.5
53 | A15G U32A A43U | 0.603
54 | A15U A42G | 0.746
55 | A15C C31A C34A G67C | ≤ 0.5
56 | A15U C22G A37G C55G C60G | ≤ 0.5
57 | A15U A20U C24U A65G A70C | ≤ 0.5
58 | A15G A20C C62G | 0.731
59 | A15G A36C G67C | ≤ 0.5
60 | A15G G44A G50C | ≤ 0.5
61 | A14U C33U A36U G41C | ≤ 0.5
62 | A15G C30U A69U | 0.609
63 | A15C G38A C49A | ≤ 0.5
64 | A14U G44C G50A | ≤ 0.5
65 | A14U U28A U59C C60G | ≤ 0.5
66 | A15G U64A | 0.706
67 | A15C A21G C22U C49U U53C | ≤ 0.5
68 | A15C C22A C31A G38C G58C | 0.542
69 | A14U U28A G67C | ≤ 0.5
70 | A15C A20G A21U C66G | ≤ 0.5
71 | A15G A20U C29G A43G G67A | ≤ 0.5
72 | A15U C22G G52A A65U | ≤ 0.5

Row | Variant | yeast fitness
73 | A15C G39A A57G C66U | ≤ 0.5
74 | A15C C27U C62U | ≤ 0.5
75 | A14U G18A | ≤ 0.5
76 | A15C U47G G68U | ≤ 0.5
77 | A15G A36C | 0.515
78 | A15U A20C C46G G50C C61G | 0.604
79 | A14U U26C A57U | ≤ 0.5
80 | A15G C49U | 1.07
81 | A15G C29G A37C A42U A57G G67A | ≤ 0.5
82 | A15C A20G A65G | ≤ 0.5
83 | A14U C30A | 0.565
84 | A14U C30U | 0.558
85 | A15C A43U G67A | 0.535
86 | A15G A42C G52C | ≤ 0.5
87 | A15C G48A U64G | 0.593
88 | A15G G39C A69C | 0.624
89 | A15G G17A C30A C61A | ≤ 0.5
90 | A15C C29G C30G U47C | ≤ 0.5
91 | A15C G17C C31G G50C C62G A70C | ≤ 0.5
92 | A15C C49G C62U | 0.636
93 | A15G G23C | 0.712
94 | A15G U32A | 0.637
95 | A14U G18A C30A | ≤ 0.5
96 | A15G C29U | 0.952

Row | Variant | yeast fitness
97 | A15G U26A C66A | ≤ 0.5
98 | A15G G44C G68U | ≤ 0.5
99 | A15C C31U C62G U64G A65G G67C | ≤ 0.5
100 | A14U G52C | ≤ 0.5
101 | A15C A36U A69U | 0.509
102 | A14U C30A A43U | ≤ 0.5
103 | A15C G56A G67A | 0.61
104 | A14U C62G | 0.692
105 | A15C A36G U47C C55A | ≤ 0.5
106 | A14U C30G A40G C66U | ≤ 0.5
107 | A15U A21C C29U C30A G38A | ≤ 0.5
108 | A15G A40U | 0.767
109 | A15G C61A A69U | 0.643
110 | A15U A45G C49G | ≤ 0.5
111 | A15C C34G C60U | ≤ 0.5
112 | A14U C62U C66G | ≤ 0.5
113 | A15G G56A A65C | 0.619
114 | A15G A42C G51C G67C | ≤ 0.5
115 | A15G U35G A43G C66U | ≤ 0.5
116 | A15U A20C U32G A65C | 0.537
117 | A15G G67A A69C | 0.767
118 | A14U G25A | 0.686
119 | A15G A57G | 0.899
120 | A15G A57C | 0.636

Row | Variant | yeast fitness
121 | A14U G52A G68C | ≤ 0.5
122 | A15C G67C | 0.684
123 | A14U U16G U19A A42G | 0.512
124 | A15C A36U C46G G56A C60A C62G C66A | ≤ 0.5
125 | A15C C22G A43C G52C | ≤ 0.5
126 | A15G G17A A69C | 0.586
127 | A15G C29G C31G A37C C66A | ≤ 0.5
128 | A14U C30U C62A | ≤ 0.5
129 | A15U A69C | 0.77
130 | A15G A36G G56U C62U | ≤ 0.5
131 | A15C U47C A69U | 0.551
132 | A15G G18C | 0.7
133 | A15G G23A C60U | ≤ 0.5
134 | A15C G50A C60G U64G | ≤ 0.5
135 | A15C U47A G52C | 0.539
136 | A15U A21C G39C U54A | ≤ 0.5
137 | A15G A21C | 0.709
138 | A14U U16G C33G G50A G58C G63C | ≤ 0.5
139 | A15U A20C A43C G51A G56C | ≤ 0.5
140 | A15C C24U C66U | ≤ 0.5
141 | A15U A42C G48A G50C | ≤ 0.5
142 | A15G C34G C46U | ≤ 0.5
143 | A15C G25A U28A | ≤ 0.5
144 | A15C U54G | 0.537

Row | Variant | yeast fitness
145 | A15U A36U C60G | ≤ 0.5
146 | A15G C49U C61U | 0.672
147 | A15C A20G A70C | 0.6
148 | A15C C34G A37U C46G A69U | ≤ 0.5
149 | A15C G17A A57C | 0.527
150 | A15G A20C C34U U59G | 0.705
151 | A15C U32A A65C | ≤ 0.5
152 | A15G C30G G63A | ≤ 0.5
153 | A15G U26G C30U G52A | ≤ 0.5
154 | A15G G58A C62U A69C | 0.685
155 | A15G C60G A69C | 0.585
156 | A15C U59A C61A | 0.698
157 | A14U U19A A36C | ≤ 0.5
158 | A15C C29U G68C | ≤ 0.5
159 | A15G A42U | 0.971
160 | A14U G17C C24A C30G C62A A70U | ≤ 0.5
161 | A15C C22A | 0.697
162 | A15G C29A C34G | ≤ 0.5
163 | A14U U19C C29U C30A A45C | ≤ 0.5
164 | A15G G39A A40G A57C | 0.534
165 | A14U C30G U32G | ≤ 0.5
166 | A15C C30A C34A A42C G56A A57U | ≤ 0.5
167 | A15U C22G C31U | 0.536
